Measurements as given in ChEMBL document CHEMBL5712887, “Disruption of BRD4 at H3K27Ac-enriched enhancer region correlates with decreased c-Myc expression in Merkel cell carcinoma” (Epigenetics, 2015).
Active and inactive are the calls of the source. The calls are words filed in the database; no cut-off is given here.

Key:
[1] = Antitumor activity against human MCC-3 cells xenografted in NSG mouse assessed as reduction in tumor volume at 50 mg/kg, ip administered daily for 3 weeks and measured post-last dose by caliper method relative to control; type: functional; design: scale not given: the % may be the effect or the level left
MCC-3 [2] = experiment: Antitumor activity against human MCC-3 cells xenografted in NSG mouse assessed as reduction in c-Myc expression at 50 mg/kg, ip administered daily for 3 weeks and measured post-last dose by immunoblotting method; type: functional, organism-based
In short: (§1)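 Tumours excised at endpoint from NSG mice bearing subcutaneous flank xenografts (~100 mm3 at randomisation), dosed i.p. daily for 3 weeks, vehicle 10% 2-hydroxypropyl-β-cyclodextrin in water. Lysates resolved by SDS-PAGE, electroblotted to PVDF (200V, 2 h). Membranes blocked in 5% milk, primary antibody overnight at 4°C, then secondary 1 h, and detected by ECL.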

[3] = Toxicity in human MKL-1 cells xenografted NSG mouse assessed as effect on water intake at 50 mg/kg, ip administered daily for 3 weeks; type: organism-based; conditions: in vivo, 504 h
In short: (§2)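 Mice with subcutaneous xenografts dosed i.p. daily for 3 weeks (vehicle 10% 2-hydroxypropyl-β-cyclodextrin in water) and monitored daily. Toxicity judged from body weight, food and water intake, activity and general examination.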

MCC-3 [4] = experiment: Antitumor activity against human MCC-3 cells xenografted in NSG mouse assessed as reduction in c-Myc mRNA expression at 50 mg/kg, ip administered daily for 3 weeks and measured post-last dose by qRT-PCR analysis; type: functional, organism-based
In short: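 Excised xenograft tumours from NSG mice dosed i.p. daily for 3 weeks (vehicle 10% 2-hydroxypropyl-β-cyclodextrin in water) versus vehicle group. c-Myc mRNA measured by qRT-PCR on 3 biological replicates.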

[5] = Toxicity in human MCC-3 cells xenografted NSG mouse assessed as effect on activity at 50 mg/kg, ip administered daily for 3 weeks; type: organism-based; conditions: in vivo, 504 h; in short: as §2
[6] = Toxicity in human MKL-1 cells xenografted NSG mouse assessed as effect on food intake at 50 mg/kg, ip administered daily for 3 weeks; type: organism-based; conditions: in vivo, 504 h; in short: as §2
[7] = Toxicity in human MKL-1 cells xenografted NSG mouse assessed as effect on activity at 50 mg/kg, ip administered daily for 3 weeks; type: organism-based; conditions: in vivo, 504 h; in short: as §2
[8] = Toxicity in human MCC-3 cells xenografted NSG mouse assessed as effect on body weight at 50 mg/kg, ip administered daily for 3 weeks; type: organism-based; conditions: in vivo, 504 h; in short: as §2
[9] = Toxicity in human MKL-1 cells xenografted NSG mouse assessed as effect on body weight at 50 mg/kg, ip administered daily for 3 weeks; type: organism-based; conditions: in vivo, 504 h; in short: as §2
[10] = Antitumor activity against human MKL-1 cells xenografted in NSG mouse assessed as reduction in tumor volume at 50 mg/kg, ip administered daily for 3 weeks and measured post-last dose by caliper method relative to control; type: functional; design: scale not given: the % may be the effect or the level left
In short: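 NSG mice with subcutaneous flank xenografts (MKL-1: 2 × 10^7 cells in matrigel), randomised at ~100 mm3 (n ≥ 7 per group). Dosed i.p. daily for 3 weeks; vehicle 10% 2-hydroxypropyl-β-cyclodextrin in water. Calipers, volume = L2 × W/2; final tumour volume, mean ± SEM, Mann-Whitney test.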

[11] = Toxicity in human MCC-3 cells xenografted NSG mouse assessed as effect on food intake at 50 mg/kg, ip administered daily for 3 weeks; type: organism-based; conditions: in vivo, 504 h; in short: as §2
MCC-3 [12] = experiment: Antitumor activity against human MCC-3 cells xenografted in NSG mouse assessed as effect on BRD4 expression at 50 mg/kg, ip administered daily for 3 weeks and measured post-last dose by immunoblotting method; type: functional, organism-based; in short: as §1
[13] = Toxicity in human MKL-1 cells xenografted NSG mouse assessed as effect on general examination at 50 mg/kg, ip administered daily for 3 weeks; type: organism-based; conditions: in vivo, 504 h; in short: as §2
Mus musculus = experiment: In vivo disruption of BRD4 occupancy at the putative c-Myc super-enhancer region in human MCC-3 cells xenografted NSG mouse at 50 mg/kg, ip administered daily for 3 weeks and measured post-last dose by ChIP-qPCR analysis; type: functional, organism-based
In short: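 Frozen xenograft tumours crosslinked with 1% formaldehyde for 10 min, quenched with 0.125 M glycine, lysed and sonicated. Anti-BRD4 IP on anti-rabbit IgG beads. SYBR qPCR with primers at the putative c-Myc super-enhancer, plus control regions 5000 bp up- and downstream. 3 biological replicates, vehicle versus treated.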

MCC-3 [14] = experiment: Antitumor activity against human MCC-3 cells xenografted in NSG mouse assessed as effect on H3K27Ac expression at 50 mg/kg, ip administered daily for 3 weeks and measured post-last dose by immunoblotting method; type: functional, organism-based; in short: as §1
[15] = Toxicity in human MCC-3 cells xenografted NSG mouse assessed as effect on general examination at 50 mg/kg, ip administered daily for 3 weeks; type: organism-based; conditions: in vivo, 504 h; in short: as §2
[16] = Toxicity in human MCC-3 cells xenografted NSG mouse assessed as effect on water intake at 50 mg/kg, ip administered daily for 3 weeks; type: organism-based; conditions: in vivo, 504 h; in short: as §2

Cc1sc2c(c1C)C(c1ccc(Cl)cc1)=N[C@@H](CC(=O)OC(C)(C)C)c1nnc(C)n1-2
Activity [1]: 75.6% | Activity (MCC-3 [2]): Active | Activity [3]: Non-Toxic | Activity (MCC-3 [4]): Active | Activity [5]: Non-Toxic | Activity [6]: Non-Toxic | Activity [7]: Non-Toxic | Activity [8]: Non-Toxic | Activity [9]: Non-Toxic | Activity [10]: 48.9% | Activity [11]: Non-Toxic | Activity (MCC-3 [12]): inactive | Activity [13]: Non-Toxic | Activity (Mus musculus): Active | Activity (MCC-3 [14]): inactive | Activity [15]: Non-Toxic | Activity [16]: Non-Toxic
